Among the data in ChEMBL document CHEMBL1122557, “Antiallergic agents. 3. N-(1H-tetrazol-5-yl)-2-pyridinecarboxamides” (1984) are inhibition in vivo and inhibition values, retold here.

Assay [1] deals with Rattus norvegicus. Briefly: Inhibition of passive cutaneous anaphylaxis following 10 mg/kg p.o. administration. The format is functional. The following applies: route oral. The procedure, abridged: (§1)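 Rat passive cutaneous anaphylaxis model, with test agents given by the oral route.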
The subject of assay [2] is Rattus norvegicus. Kind of assay: Inhibition of passive cutaneous anaphylaxis following 3 mg/kg p.o. administration. The conditions noted are these: route oral. Format: functional. The gist of the method: as §1
Assay [3] has as its system Rattus norvegicus. Kind of assay: Inhibition of passive cutaneous anaphylaxis following 30 mg/kg p.o. administration. The format is functional. The following applies: route oral. The gist of the method: as §1
Assay [4] relates to Rattus norvegicus. Kind of assay: Inhibition of passive cutaneous anaphylaxis following 1 mg/kg p.o. administration. The format is functional. The following applies: route oral. The gist of the method:
as §1

Assay [5] concerns Rattus norvegicus. Briefly: Inhibition of passive cutaneous anaphylaxis following 3 mg/kg p.o. (5 min pretreatment) administration. The format is functional. The following applies: route oral. The procedure, abridged: as §1
For assay [6], the system named is Rattus norvegicus. Kind of assay: Inhibition of passive cutaneous anaphylaxis following 10 mg/kg p.o. administration; Inactive. The format is functional, organism-based. The arrangement: dose 10 mg/kg. The following applies: at 10 mg/kg. The gist of the method:
as §1

Active and inactive are the calls of the source. No cut-off for these calls is given here.

A word on the inhibition in vivo: it is the change of the read-out against control, counted positive when it falls. For the molecule `COc1cccc(C(=O)Nc2nn[nH]n2)n1`, in the assay on Rattus norvegicus [1], testing at 10 mg/kg gave an inhibition in vivo of 58%. Besides, the inhibition in vivo at 3 mg/kg in the assay with Rattus norvegicus [2] was 36%.

In turn, `COc1cccnc1C(=O)Nc1nn[nH]n1` gave an inhibition in vivo at 10 mg/kg in the assay with Rattus norvegicus [1] of 0%.

In the assay with Rattus norvegicus [3], `O=C(Nc1nn[nH]n1)c1ccncc1` registered an inhibition in vivo at 30 mg/kg of 57%.

For `Cc1cccnc1C(=O)Nc1nn[nH]n1`, 10 mg/kg produced 69% inhibition in vivo in the assay with Rattus norvegicus [1].

Regarding `CCCCc1cccc(C(=O)Nc2nn[nH]n2)n1`, in the assay with Rattus norvegicus [1], the inhibition in vivo at 10 mg/kg was 18%.

In turn, `O=C(Nc1nn[nH]n1)c1cccc(Br)n1` yielded an inhibition in vivo at 10 mg/kg with Rattus norvegicus [1] of 48%. In addition, in the assay on Rattus norvegicus [2], at 3 mg/kg the inhibition in vivo was 38%.

With `O=C(Nc1nn[nH]n1)c1cccc(/C=C/c2ccccc2)n1`, the inhibition in vivo at 3 mg/kg in the assay with Rattus norvegicus [2] was determined as 73%; in the assay on Rattus norvegicus [5], 75%. Further, at 1 mg/kg the inhibition in vivo in the assay on Rattus norvegicus [4] was 53%.

`O=C(O)C(=O)Nc1cccc(/C=C/c2ccccc2)n1`: the inhibition result with Rattus norvegicus [6] is “inactive”.

With `CSc1ccc(C(=O)Nc2nn[nH]n2)nc1`, in the assay with Rattus norvegicus [1], testing at 10 mg/kg gave an inhibition in vivo of 29%.

For `O=C(Nc1nn[nH]n1)c1ncccc1Cl`, the inhibition in vivo at 10 mg/kg in the assay with Rattus norvegicus [1] worked out at 22%.

For `O=C(O)c1cccc(/C=C/c2ccccc2)n1`, in the assay with Rattus norvegicus [6], the inhibition result was “inactive”.

In the assay on Rattus norvegicus [1], `COc1ccnc(C(=O)Nc2nn[nH]n2)c1` showed an inhibition in vivo at 10 mg/kg of 88%.

`CCCCc1ccnc(C(=O)Nc2nn[nH]n2)c1` gave an inhibition in vivo at 10 mg/kg with Rattus norvegicus [1] of 54%. Further, the inhibition in vivo at 3 mg/kg in the assay on Rattus norvegicus [2] was determined as 33%.

In the assay with Rattus norvegicus [1], `O=C(Nc1nn[nH]n1)c1cc([N+](=O)[O-])ccn1` yielded an inhibition in vivo at 10 mg/kg of 38%.

In the assay with Rattus norvegicus [1], `CCCCOc1cccc(C(=O)Nc2nn[nH]n2)n1` registered an inhibition in vivo at 10 mg/kg of 8%. Also, at 3 mg/kg the inhibition in vivo in the assay with Rattus norvegicus [2] was 18%.

In the assay on Rattus norvegicus [1], `Cc1cc([N+](=O)[O-])cc(C(=O)Nc2nn[nH]n2)n1` gave an inhibition in vivo at 10 mg/kg of 6%.

For the molecule `C(=C\c1cccc(-c2nn[nH]n2)n1)/c1ccccc1`, in the assay on Rattus norvegicus [6], the inhibition entry was “inactive”.

Molecule `COc1cc(C)nc(C(=O)Nc2nn[nH]n2)c1` returned an inhibition in vivo at 10 mg/kg in the assay on Rattus norvegicus [1] of 20%.

`O=C(Nc1nn[nH]n1)c1cc(Br)ccn1` gave an inhibition in vivo at 10 mg/kg in the assay with Rattus norvegicus [1] of 100%. Further, in the assay on Rattus norvegicus [2], testing at 3 mg/kg gave an inhibition in vivo of 34%. This molecule returned an inhibition in vivo at 1 mg/kg with Rattus norvegicus [4] of 9%.

For the molecule `Cc1cc(C)nc(C(=O)Nc2nn[nH]n2)c1`, the inhibition in vivo at 3 mg/kg in the assay with Rattus norvegicus [2] worked out at 44%; with Rattus norvegicus [5] it was 37%.

Turning to `O=C(Nc1nn[nH]n1)c1cccc(CCc2ccccc2)n1`, in the assay with Rattus norvegicus [1], 10 mg/kg produced 45% inhibition in vivo.

In the case of `Cc1ccc(C)c(C(=O)Nc2nn[nH]n2)n1`, the inhibition in vivo at 3 mg/kg in the assay with Rattus norvegicus [2] was determined as 65%; in the assay with Rattus norvegicus [5] it was 72%. In the assay with Rattus norvegicus [4], the inhibition in vivo at 1 mg/kg was determined as 37%.

The molecule `CCCc1cccc(C(=O)Nc2nn[nH]n2)n1` returned an inhibition in vivo at 10 mg/kg in the assay with Rattus norvegicus [1] of 38%.

`O=C(Nc1nn[nH]n1)c1cccc(Oc2ccccc2)n1` had an inhibition in vivo at 10 mg/kg in the assay with Rattus norvegicus [1] of 0%.

In turn, `Cc1cc(Cl)cc(C(=O)Nc2nn[nH]n2)n1` came in with an inhibition in vivo at 10 mg/kg in the assay with Rattus norvegicus [1] of 100%. This molecule also registered an inhibition in vivo at 1 mg/kg in the assay with Rattus norvegicus [4] of 66%. Moreover, the inhibition in vivo at 3 mg/kg in the assay with Rattus norvegicus [5] stood at 85%.

As to `CC(C)c1ccnc(C(=O)Nc2nn[nH]n2)c1`, the inhibition in vivo at 3 mg/kg in the assay on Rattus norvegicus [2] was 34%. The molecule further displayed an inhibition in vivo at 1 mg/kg in the assay with Rattus norvegicus [4] of 36%.

As for `Cc1ccc(C(=O)Nc2nn[nH]n2)nc1C`, the inhibition in vivo at 10 mg/kg in the assay with Rattus norvegicus [1] amounted to 42%.

Turning to `O=C(Nc1nn[nH]n1)c1ccccn1`, the inhibition in vivo at 10 mg/kg in the assay on Rattus norvegicus [1] was 35%. In addition, the inhibition in vivo at 3 mg/kg in the assay with Rattus norvegicus [2] was found to be 29%. In addition, the inhibition in vivo at 1 mg/kg in the assay on Rattus norvegicus [4] stood at 0%. This molecule also showed an inhibition in vivo at 30 mg/kg in the assay with Rattus norvegicus [3] of 100%.

Turning to `O=C(Nc1nn[nH]n1)c1cc(Cl)ccn1`, 10 mg/kg produced 100% inhibition in vivo in the assay with Rattus norvegicus [1]. The inhibition in vivo at 3 mg/kg in the assay with Rattus norvegicus [2] turned out to be 72%; in the assay on Rattus norvegicus [5], 71%. In the assay with Rattus norvegicus [4], this molecule came in with an inhibition in vivo at 1 mg/kg of 38%.

For `CNc1ccc(-c2cc(C)cc(C(=O)Nc3nn[nH]n3)n2)cc1`, testing at 3 mg/kg in the assay on Rattus norvegicus [2] gave an inhibition in vivo of 89%.

As to `O=C(Nc1nn[nH]n1)c1cccc(Cl)n1`, the inhibition in vivo at 10 mg/kg in the assay on Rattus norvegicus [1] came out at 13%. In the assay with Rattus norvegicus [2], this molecule showed an inhibition in vivo at 3 mg/kg of 18%.

`O=C(Nc1nn[nH]n1)c1cccnc1` yielded an inhibition in vivo at 10 mg/kg with Rattus norvegicus [1] of 3%. The same molecule had an inhibition in vivo at 3 mg/kg in the assay with Rattus norvegicus [2] of 4%. This molecule also showed an inhibition in vivo at 30 mg/kg in the assay with Rattus norvegicus [3] of 18%.

For `Cc1cccc(C(=O)Nc2nn[nH]n2)n1`, the inhibition in vivo at 3 mg/kg was 46% in the assay on Rattus norvegicus [2] and 73% in the assay on Rattus norvegicus [5]. In addition, the inhibition in vivo at 1 mg/kg with Rattus norvegicus [4] was determined as 40%.

For `CCc1ccnc(C(=O)Nc2nn[nH]n2)c1`, the inhibition in vivo at 3 mg/kg in the assay with Rattus norvegicus [2] was 29%; with Rattus norvegicus [5], 54%. Moreover, the inhibition in vivo at 1 mg/kg in the assay on Rattus norvegicus [4] came out at 32%.

As for `Cc1ccnc(C(=O)Nc2nn[nH]n2)c1`, the inhibition in vivo at 3 mg/kg was determined as 42% with Rattus norvegicus [2] and 51% in the assay with Rattus norvegicus [5]. Besides, the inhibition in vivo at 1 mg/kg in the assay on Rattus norvegicus [4] is 28%.

Consider `CCOC(=O)C(=O)Nc1cccc(/C=C/c2ccccc2)n1`, for which the inhibition entry in the assay on Rattus norvegicus [6] is “inactive”.

`Cc1ccc(C(=O)Nc2nn[nH]n2)nc1` displayed an inhibition in vivo at 10 mg/kg in the assay with Rattus norvegicus [1] of 42%.
